Only some compounds are listed: those with a hit (about 1.8% of all), similar ones and a draw of the others.
Mot1-301 SUMO: yeast Mot1-301 growth rescue at high temperature, primary screen, SUMOylation pathway inhibitor project, S. cerevisiae, ATP luminescence, 38.5C; growth rescue, % at 18.8 µM; AID 2716, 2010; S. cerevisiae Mot1-301 growth rescue; percent above DMSO median, 100 means doubled; 320,000 compounds, 1% hits;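 active = every valid replicate shows activation above 250% relative to neutral control wells; inactive = the rest, any valid replicate at or below 250%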;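 also: OY570 slx delta 5 strain wells were the positive control but not used for scaling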
Efflux pump inh: inhibitors of Candida efflux pumps in yeast, primary screen, S. cerevisiae, Nile Red, multiplex. S. cerevisiae Candida pump triplex. inhibition, % at 10 µM. 330,000 compounds, 0.44% hits;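 active = plate passing quality check with inhibition over a set limit, or well fluorescence over plate mean plus 4 SD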;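 also: Nile Red retained in pooled yeast measured as flow cytometry median fluorescence; 0% = buffer negative control and 100% = Enniatin B positive control; higher means more Nile Red kept so more efflux inhibition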
Cneo AK release: Cryptococcus neoformans cell lysis inducers, primary screen, AK release luminescence, single concentration. lysis activity, % at 15 µM. AID 651654, 2012. 360,000 compounds, 0.2% hits. C. neoformans lysis, adenylate kinase release luminescence, 4 h; normalised: neutral wells 0, clomiphene wells 100;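 active = mean lysis activity across replicates of at least 80%, whatever share of replicates individually reach that level; inactive = mean lysis activity below 80%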
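Test system: log-phase Cryptococcus neoformans yeast cells; Quantity: yeast cell density of 5 × 10^6 cells/mL; Buffer or medium: YPD; Doses: single compound concentration per well; Timing: 4 h at 37 °C static, read 1 h later; Measured by: AK luminescence; Read-out basis: lysis from increased AK signal; Control set: Clomiphene as positive control.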
Statin myotox sup: suppressors of statin myotoxicity in C2C12 myotubes, primary screen, cell-based, single point, plate reader; AID 602340, 2012; C2C12 myotubes + simvastatin, ATP luminescence, 48 h; scaled: DMSO 0, geranylgeraniol control 100; 330,000 compounds, 0.78% hits; rescue of ATP level, % at 7.49 µM;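 active = mean ATP rescue above about 67%, or every replicate alone reaching that limit, limit read from the data, passing the limit was not always enough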;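 also: myotubes were challenged with 10 µM simvastatin during compound exposure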
Numbers without * were called inactive; . = not tested or not shown; + = active, no number; ! = not active in a repeat.

SMILES | Mot1-301 SUMO | Efflux pump inh | Cneo AK release | Statin myotox sup
O=C(CSc1nc2ccccc2n1-c1ccccc1)Nc1ncc(Cl)cc1Cl | 23 | 0 | 0 | .
C[C@H](CO)N1C[C@H](C)[C@H](CN(C)Cc2ccncc2)Oc2ccc(NC(=O)CCC(F)(F)F)cc2C1=O | . | . | 149* | -16
Cc1cccc(Nc2nc(N)nc(CN3CCN(c4ccccc4)CC3)n2)c1 | 15 | 0 | -1 | -31
COc1cc(NC(=O)c2cccs2)c(C(=O)OCC(=O)NCc2ccco2)cc1OC | -2 | 0 | -1 | 105*
CC(C)n1c(Sc2nccn2C)nc2c1c(=O)n(C)c(=O)n2C | 42 | 0 | . | .
Cc1cccc(-c2nnc3n2N=C(c2ccccc2Br)CS3)c1 | -5 | 0 | 0 | 103*
CC1(C)NC(=O)N(CNc2cc(Cl)ccc2Cl)C1=O | 0 | 0 | -1 | 100*
CCCC(C)C(=O)OCC(=O)Nc1ccc(Br)cc1 (stereo not given) | -3 | 0 | . | .
Cc1cc(Cl)c(S(=O)(=O)NCc2ccccc2)cc1OCC(N)=O | 331 | 0 | 2 | 5
Cc1ccc(S(=O)(=O)N2CCN(C(=O)c3cccs3)CC2)cc1C | -8 | 0 | 0 | 118*
CCN1CCCC1Cn1cnc2c([nH]c3ccc(Cl)cc32)c1=O (stereo not given) | 19 | 0 | -5 | 99*
COc1ccc(N=C2SC(CC(=O)Nc3ccccc3)C(=O)N2CCc2ccccn2)cc1 (stereo not given) | 356* | 0 | -4 | .
N#Cc1c2ccc(OCC(N)=O)cc2n2ccccc12 | 371* | 0 | -2 | 15
Cc1cccc(N2CCN(C(=O)CCN3C(=S)NC(C)(C)CC3C)CC2)c1C (stereo not given) | 614* | 0 | 9 | -8
COc1ccccc1OCCCCN1CCCCC1 | -6 | 0 | 3 | 4
Cc1cccc(N2CCN(C(=O)C3COc4ccccc4O3)CC2)c1C (stereo not given) | 104 | 0 | . | .
COc1c(Cl)cc(Cl)cc1CNc1ccc(S(N)(=O)=O)cc1 | 327* | 0 | . | .
CCCCOc1ccc(C2CC(=O)NC2=O)cc1 (stereo not given) | 5 | 0 | 1 | 0
CCC(=O)N(C)C[C@H]1Oc2cc(C#CC(C)(C)O)ccc2S(=O)(=O)N([C@@H](C)CO)C[C@H]1C | . | . | -2 | -20
COCCNC(=O)[C@@]1(Cc2ccccc2)C=C[C@@H](C)N1C(C)=O | 10 | 0 | -1 | 121*
O=C(CC1Sc2ccccc2NC1=O)OCc1cc(=O)oc2cc(O)ccc12 (stereo not given) | 22 | 0 | . | .
NC(=S)N=Nc1c(O)n(CCCl)c2ccc(Cl)cc12 | 341* | 0 | -1 | 1
CC1(C)Cc2c(C#N)c(N)n(-c3ccccc3)c(=O)c2CO1 | -1 | 0 | 0 | 82*
COc1ccc(NC(=O)NC2CCCCCCC2)cc1 | -4 | 0 | -1 | -20
Cc1cc(C)c2c(=O)n(CC(=O)NCCCN3CCOCC3)sc2n1 | 353* | 0 | -4 | -8
SMILES | Mot1-301 SUMO | Efflux pump inh | Cneo AK release | Statin myotox sup
COc1ccc(N2CC(C(=O)N[C@@H](C)C(=O)N[C@H](CO)c3ccccc3)CC2=O)cc1 (stereo not given in full) | -21 | 0 | 5 | 7
Cc1ccc(C(=O)N(c2ccccn2)C(C)c2ccco2)cc1C (stereo not given) | . | 0 | -1 | 123*
C[C@@H]1CN([C@@H](C)CO)C(=O)c2cc(NC(=O)Nc3cccc4ccccc34)ccc2O[C@@H](C)CCCCO[C@H]1CN(C)C(=O)NC1CCCCC1 | . | . | 3 | 9
O=C(c1cnccn1)N1CCN(C/C=C/c2ccccc2)CC1 | . | 0 | -2 | 102*
Cc1ccc(-c2nnc(OCCN3CCOCC3)c3ccccc23)cc1 | -5 | 0 | 0 | 111*
N#CC1=C(N)OC2=C(C(=O)CCC2)[C@]12C(=O)N(CC(N)=O)c1ccccc12 | -14 | 0 | -1 | 109*
CC(=O)NC/C(C)=N\Nc1ccc([N+](=O)[O-])cc1 | 279* | 0 | . | .
CC(NC(=O)c1cc(-c2ccncc2)nc2ccc(Cl)cc12)C1CCCO1 (stereo not given) | 341* | 0 | 1 | .
O=C(Nc1ncnc2sc3c(c12)CCCCC3)c1ccco1 | . | 0 | . | 128*
CCOc1cc(/C=C\c2nc(O)c([N+](=O)[O-])c(=O)[nH]2)ccc1OC(C)C | 227 | 0 | -2 | -4
Cc1ccc(S(=O)(=O)N(C)CC(=O)Nc2cccc3c2CCCC3)cc1 | 14 | 0 | -1 | 1
COc1ccc(-c2nn(-c3ccccc3)cc2CO)cc1 | -19 | 0 | -1 | 99*
CCN1C(=O)CC(c2ccccc2)CC1=O | 115 | 0 | 1 | 21
CN(C)S(=O)(=O)c1ccc(C(=O)Oc2cc(=O)[nH]c3ccccc23)cc1 | 465* | 0 | -3 | 19
CC(C)NC(=O)Nc1ccc2c(c1)C(=O)N([C@@H](C)CO)C[C@H](C)[C@@H](CN(C)S(=O)(=O)c1cccs1)OCCCC[C@H](C)O2 | . | . | 87* | .
C[C@H](CO)N1C[C@H](C)[C@H](CN(C)C(=O)NC2CCCCC2)OCCCC[C@H](C)Oc2ccc(NC(=O)Nc3cccc4ccccc34)cc2C1=O | . | . | 2 | 137*
C[C@@H]1CCCCO[C@H](CN(C)S(=O)(=O)c2cccs2)[C@@H](C)CN([C@H](C)CO)C(=O)c2cc(NS(=O)(=O)c3ccc(Cl)cc3)ccc2O1 | . | . | 0 | .
O=C(Nc1cccc(-n2cnnn2)c1)c1ccco1 | 9 | 0 | 0 | 111*
CC(OC(=O)c1ccc(OCC2CCCO2)cc1)C(=O)N(C)Cc1ccccc1 (stereo not given) | 27 | 0 | 3 | 4
COc1ccc(C=O)cc1OS(=O)(=O)c1ccccc1[N+](=O)[O-] | -10 | 0 | . | .
CCOC(=O)c1sc(NCC2CCCO2)nc1C (stereo not given) | -28 | 0 | 3 | 113*
CC(=C\c1ccccc1)/C=C1/SC(=S)N(CCC(=O)Nc2ccccn2)C1=O | 0 | 0.7* | . | .
CC(CCC(C)C(C)(C)C)[C@@H]1CC[C@H]2C3C[C@H](OS(O)(=S)=S)[C@H]4C[C@H](OS(O)(=S)=S)[C@@H](OS(O)(=S)=S)C[C@]4(C)[C@H]3CC[C@]12C (stereo not given in full) (tested in a mixture with another compound) | + | 2.1* | -1 | -65
O=C1CCn2nc(-c3ccc(Cl)cc3)cc2N1 | 605* | 0 | -7 | -10

Screening results (PubChem BioAssay)
